Measured values published in ChEMBL document CHEMBL1143227, “Design, synthesis, and in vitro activity of peptidomimetic inhibitors of myeloid differentiation factor 88” (J Med Chem, 2008).
Activity calls are given as the source filed them. The calls are words filed in the database; no cut-off is given here.

Experiments:
HeLa [1] = test: Inhibition of IL-1-alpha-induced NF-kappaB activation in human HeLa cells at 100 uM; format: functional
Method in brief: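 HeLa cells are grown in EMEM with 2 mM glutamine, 1% nonessential amino acids, 7.5% FBS and pen/strep. They are seeded at 3 × 10⁵/well, left overnight, then switched to serum-free EMEM. Compound (DMSO, final 100 µM) is added for 6 h at 37 °C, then recombinant human IL-1 5 ng/mL for 30 min. Activated p65 in about 10 µg lysate protein is read by TransAM colorimetric ELISA (A450). % inhibition uses stimulated and unstimulated controls with and without compound.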

[2] = target: Myeloid differentiation primary response protein MyD88 (Homo sapiens) (UniProt Q99836); test: Inhibition of MyD88 homodimerization by yeast two-hybrid assay
Chain of Myeloid differentiation primary response protein MyD88 (Homo sapiens) (Q99836 whole entry): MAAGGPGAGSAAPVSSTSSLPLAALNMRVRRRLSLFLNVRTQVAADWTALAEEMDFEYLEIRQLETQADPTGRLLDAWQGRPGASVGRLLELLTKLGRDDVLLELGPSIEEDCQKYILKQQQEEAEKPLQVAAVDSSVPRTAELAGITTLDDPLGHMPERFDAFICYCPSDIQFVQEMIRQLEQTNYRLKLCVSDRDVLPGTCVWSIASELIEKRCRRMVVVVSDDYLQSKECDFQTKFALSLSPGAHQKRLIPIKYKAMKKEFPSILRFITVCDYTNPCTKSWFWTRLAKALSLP
Method in brief: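 Yeast AH109 is cotransformed with AD-MyD88 and BD-MyD88, grown overnight at 30 °C in SGd/-Leu/-Trp, then diluted 1/20 into SGd/-Ade/-His/-Leu/-Trp with compound at a final 100 µM in oxygen-sensor plates. Growth at 30 °C is read by fluorescence (ex 485/em 630 nm, bottom read) every 90 min for 25 readings. Signal is normalized to initial well fluorescence, and growth curves are described by seven curve parameters.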

Mus musculus = test: Decrease in IL-1-beta-dependent IL6 production in mouse at 50 to 200 mg/kg; format: functional, organism-based
HeLa [3] = test: Toxicity against human HeLa cells at 4 uM by MTT assay; format: cell-based
HeLa [4] = test: Toxicity against human HeLa cells at 8 uM by MTT assay; format: cell-based
HeLa [5] = test: Toxicity against human HeLa cells at 10 uM by MTT assay; format: cell-based
HeLa [6] = test: Toxicity against human HeLa cells at 20 uM by MTT assay; format: cell-based
HeLa [7] = test: Inhibition of IL-1-alpha-induced NF-kappaB activation in human HeLa cells at 4 uM; format: functional
HeLa [8] = test: Inhibition of IL-1-alpha-induced NF-kappaB activation in human HeLa cells at 8 uM; format: functional
HeLa [9] = test: Inhibition of IL-1-alpha-induced NF-kappaB activation in human HeLa cells at 10 uM; format: functional
HeLa [10] = test: Inhibition of IL-1-alpha-induced NF-kappaB activation in human HeLa cells at 20 uM; format: functional

| SMILES | Activity [2] | inhibition at 100 µM (HeLa [1]) [%] | also measured |
| --- | --- | --- | --- |
| CC(C)[C@H](NC(=O)CCc1ccccc1)C(=O)N1CCCC1 | – | 31 | – |
| NC(=O)CN1CCC[C@]2(CCCN2C(=O)CCNC(=O)c2ccc(NC(=O)Cc3cccc4ccccc34)cc2)C1=O | Active | 18 | – |
| CC(C)(C)c1ccc(S(=O)(=O)/C=C/C#N)cc1 [BAY-11-7085] | – | – | Activity (HeLa [3]): 0%; Activity (HeLa [4]): 0%; Activity (HeLa [5]): 4%; Activity (HeLa [6]): 41%; inhibition at 4 µM (HeLa [7]): 0%; inhibition at 8 µM (HeLa [8]): 35%; inhibition at 10 µM (HeLa [9]): 44%; inhibition at 20 µM (HeLa [10]): 65% |

Continued, in another order:

| Activity [2] | SMILES | inhibition at 100 µM (HeLa [1]) [%] | also measured |
| --- | --- | --- | --- |
| Active | NC(=O)[C@H]1CCS[C@@H]2C[C@]3(CCCN3C(=O)Cc3ccc(NC(=O)COc4ccc(Cl)cc4Cl)cc3)C(=O)N12 | 26 | Activity (Mus musculus): Active |
| Active | NC(=O)[C@H]1CCS[C@@H]2C[C@]3(CCCN3C(=O)c3nc(NC(=O)COc4ccc(Cl)cc4)n[nH]3)C(=O)N12 | 17 | – |
| Active | Cc1cnc(C(=O)Nc2ccc(C(=O)NCCC(=O)N3CCC[C@]34C[C@H]3SCC[C@H](C(N)=O)N3C4=O)cc2)cn1 | 23 | – |
| Active | N=C(N)NCCCCNC(=O)c1ccc2cc(NC(=O)CN3C(=O)[C@@H]4C[C@@H](O)CN4C(=O)c4ccccc43)ccc2c1 | 24 | – |
